Measurements published in ChEMBL document CHEMBL4680220, “Synthesis and biological evaluation of acridine-based histone deacetylase inhibitors as multitarget agents against Alzheimer's disease” (Eur J Med Chem, 2020).

Columns and labels:
[1] = target: T1, Amyloid-beta precursor protein (Homo sapiens, UniProt P05067); test: Disaggregation of self-induced amyloid beta (1 to 42) (unknown origin) preformed fibrils at 10 uM measured after 24 hrs by thioflavin-T fluorescence assay relative to control
Summary of the method: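 Aβ1-42 (10 µM) with 10 µM ThT and 1 mM EDTA in 50 mM phosphate buffer (150 mM NaCl, pH 7.4) pre-aggregated 24 h at 37 °C, 700 rpm; fluorescence read (ex 440/em 486 nm). Compound then added and incubated a further 24 h at 37 °C before re-reading. Disaggregation = (first − second reading)/first reading. Triplicate.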

[2] = target: T2, Protein deacetylase HDAC6 (Homo sapiens, UniProt Q9UBN7); test: Inhibition of recombinant human full-length N-terminal GST-tagged HDAC6 expressed in baculovirus infected Sf9 insect cells using Boc-Lys(Ac)-AMC as substrate preincubated for 5 mins followed by substrate addition and measured after 30 mins by fluorescence assay
T2 sequence (Q9UBN7 whole entry): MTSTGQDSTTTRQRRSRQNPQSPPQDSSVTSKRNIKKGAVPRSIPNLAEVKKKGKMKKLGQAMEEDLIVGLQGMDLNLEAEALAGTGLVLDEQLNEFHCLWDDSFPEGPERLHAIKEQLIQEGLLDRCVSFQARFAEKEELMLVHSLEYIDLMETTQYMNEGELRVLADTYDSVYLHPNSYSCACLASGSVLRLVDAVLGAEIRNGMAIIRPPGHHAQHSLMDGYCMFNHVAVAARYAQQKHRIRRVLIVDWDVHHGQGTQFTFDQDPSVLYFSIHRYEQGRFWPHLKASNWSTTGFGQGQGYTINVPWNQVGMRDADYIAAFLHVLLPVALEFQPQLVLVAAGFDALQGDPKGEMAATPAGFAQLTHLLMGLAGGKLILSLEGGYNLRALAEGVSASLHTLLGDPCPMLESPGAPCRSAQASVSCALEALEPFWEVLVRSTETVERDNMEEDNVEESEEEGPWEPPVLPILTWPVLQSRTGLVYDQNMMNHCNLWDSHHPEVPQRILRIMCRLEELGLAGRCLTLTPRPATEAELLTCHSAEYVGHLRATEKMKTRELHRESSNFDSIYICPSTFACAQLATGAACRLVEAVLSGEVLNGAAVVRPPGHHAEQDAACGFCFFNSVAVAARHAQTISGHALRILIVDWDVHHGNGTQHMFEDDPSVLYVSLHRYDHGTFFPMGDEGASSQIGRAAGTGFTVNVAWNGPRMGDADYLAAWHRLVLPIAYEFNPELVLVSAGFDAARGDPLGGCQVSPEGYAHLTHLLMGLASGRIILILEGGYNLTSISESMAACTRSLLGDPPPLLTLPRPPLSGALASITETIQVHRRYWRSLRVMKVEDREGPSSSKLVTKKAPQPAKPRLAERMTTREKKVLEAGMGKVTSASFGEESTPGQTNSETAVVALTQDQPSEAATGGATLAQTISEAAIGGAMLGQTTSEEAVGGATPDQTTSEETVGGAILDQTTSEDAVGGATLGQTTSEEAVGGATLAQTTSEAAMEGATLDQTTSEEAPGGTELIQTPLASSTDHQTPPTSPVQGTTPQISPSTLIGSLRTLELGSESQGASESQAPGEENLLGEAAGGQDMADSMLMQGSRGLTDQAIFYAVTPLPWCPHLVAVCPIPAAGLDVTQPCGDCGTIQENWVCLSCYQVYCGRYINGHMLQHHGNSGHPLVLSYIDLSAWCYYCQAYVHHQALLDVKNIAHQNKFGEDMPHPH

Histone deacetylase 5 = Histone deacetylase 5 (Homo sapiens, UniProt Q9UQL6); test: Inhibition of recombinant human C-terminal His-tagged HDAC5 (656 to 1122 residues) expressed in baculovirus infected Sf9 insect cells using fluorogenic HDAC 2A substrate preincubated for 5 mins followed by substrate addition and measured after 30 mins by fluorescence assay
[3] = target: Class 1 histone deacetylase (Homo sapiens, UniProt Q13547+O15379+Q92769+Q9BY41); test: Inhibition of class 1 HDAC in human HeLa cell nuclear extract using Boc-Lys(Ac)-AMC as substrate preincubated for 5 mins followed by substrate addition and measured after 30 mins by fluorescence assay; format: cell-based
Acetylcholinesterase = Acetylcholinesterase (Homo sapiens, UniProt P22303); test: Inhibition of recombinant human C-terminal 6His-tagged AChE (Glu32 to Leu614 residues) expressed in CHO cells using acetylthiocholine iodide as substrate preincubated for 5 mins measured after 15 mins by DTNB reagent based assay
Summary of the method: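 Enzyme, compounds, acetylthiocholine iodide and DTNB diluted in 100 mM phosphate buffer pH 7.4. AChE was preincubated with the compound at varying concentrations for 5 min at 37 °C. The reaction was started with 1 mM ATCI solution and run 15 min at 37 °C. 2 mM DTNB solution was then added for 5 min. Absorbance read at 412 nm. IC50 set 0.1% DMSO wells as 100% and no-enzyme wells as 0%. Run in triplicate.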

[4] = target: T1, Amyloid-beta precursor protein; test: Inhibition of amyloid beta (1 to 42) (unknown origin) self aggregation after 24 hrs by thioflavin-T fluorescence method
Summary of the method: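 ThT aggregation assay. Compound at varying concentrations combined with 10 µM Aβ1-42 (1 mM DMSO stock), 10 µM ThT, 1 mM EDTA in 50 mM phosphate buffer (150 mM NaCl, pH 7.4). Incubated 24 h at 37 °C with shaking at 700 rpm; fluorescence ex 440/em 486 nm. 0.1% DMSO wells = 100% aggregation; compound wells without Aβ = background. IC50 from triplicates.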

Histone deacetylase 4 = Histone deacetylase 4 (Homo sapiens, UniProt P56524); test: Inhibition of recombinant human N-terminal GST-tagged/C-terminal His-tagged HDAC4 (627 to 1084 residues) expressed in baculovirus expression system using Boc-Lys(TFA)-AMC as substrate preincubated for 5 mins followed by substrate addition and measured after 30 mins by fluorescence assay
Histone deacetylase 9 = Histone deacetylase 9 (Homo sapiens, UniProt Q9UKV0); test: Inhibition of recombinant human C-terminal His-tagged HDAC9 (604 to 1066 residues) expressed in baculovirus infected Sf9 cells using fluorogenic HDAC 2A substrate preincubated for 5 mins followed by substrate addition and measured after 30 mins by fluorescence assay
Histone deacetylase 7 = target: T3, Histone deacetylase 7 (Homo sapiens, UniProt Q8WUI4); test: Inhibition of recombinant human N-terminal GST-tagged HDAC7 (518 to end residues) expressed in baculovirus infected Sf9 cells using fluorogenic HDAC 2A substrate preincubated for 5 mins followed by substrate addition and measured after 30 mins by fluorescence assay
T3 sequence (Q8WUI4 whole entry): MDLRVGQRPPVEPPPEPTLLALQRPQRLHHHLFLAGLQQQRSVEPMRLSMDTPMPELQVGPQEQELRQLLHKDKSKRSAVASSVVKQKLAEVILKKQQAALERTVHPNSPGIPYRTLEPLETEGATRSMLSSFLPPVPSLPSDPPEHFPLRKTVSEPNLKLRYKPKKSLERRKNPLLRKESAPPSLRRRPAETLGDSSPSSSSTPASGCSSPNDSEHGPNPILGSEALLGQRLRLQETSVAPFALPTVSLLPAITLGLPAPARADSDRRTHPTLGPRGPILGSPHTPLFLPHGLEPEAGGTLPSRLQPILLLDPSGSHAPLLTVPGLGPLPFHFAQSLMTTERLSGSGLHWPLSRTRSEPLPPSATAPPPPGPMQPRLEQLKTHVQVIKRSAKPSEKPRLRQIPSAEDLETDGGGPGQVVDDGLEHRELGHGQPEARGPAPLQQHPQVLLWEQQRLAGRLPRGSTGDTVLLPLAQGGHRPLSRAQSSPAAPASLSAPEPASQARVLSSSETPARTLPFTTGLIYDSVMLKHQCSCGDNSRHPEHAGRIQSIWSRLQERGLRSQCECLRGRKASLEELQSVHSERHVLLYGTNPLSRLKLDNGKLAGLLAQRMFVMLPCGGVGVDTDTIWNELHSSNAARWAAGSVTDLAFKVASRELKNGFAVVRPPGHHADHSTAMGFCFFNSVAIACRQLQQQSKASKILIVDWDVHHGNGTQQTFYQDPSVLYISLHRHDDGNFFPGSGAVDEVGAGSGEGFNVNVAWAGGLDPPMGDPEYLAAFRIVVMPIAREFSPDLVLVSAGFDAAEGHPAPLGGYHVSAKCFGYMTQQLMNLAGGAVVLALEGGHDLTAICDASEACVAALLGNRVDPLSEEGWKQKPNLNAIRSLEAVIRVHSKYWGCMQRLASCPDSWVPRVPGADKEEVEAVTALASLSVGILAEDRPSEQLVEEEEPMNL

[5] = Intrinsic clearance in human liver microsomes at 1 uM preincubated for 3 mins followed by NADPH addition and measured up to 60 mins by LC-MS/MS analysis; format: ADME, Microsome; details: 1 h, time <=63 min
Summary of the method: (§1)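 Mixed-gender human liver microsomes with test article at 1 µM final. Testosterone (5 µM) run separately as control. Mixture without cofactor equilibrated 3 min at 37 °C in a shaking water bath, then started with cofactor. Aliquots taken at 0, 10, 20, 30 and 60 min. CLint = k/P, where k is the elimination rate constant and P is the incubation protein concentration.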

[6] = Elimination rate constant in human liver microsomes at 1 uM preincubated for 3 mins followed by NADPH addition and measured up to 60 mins by LC-MS/MS analysis; format: ADME, Microsome; details: time <=63 min; summary of the method: as §1
[7] = Half life in human liver microsomes at 1 uM preincubated for 3 mins followed by NADPH addition and measured up to 60 mins by LC-MS/MS analysis; format: ADME, Microsome; details: time <=63 min; summary of the method: as §1

Chain of Histone deacetylase 9 (Q9UKV0 whole entry, the tested form may be a part): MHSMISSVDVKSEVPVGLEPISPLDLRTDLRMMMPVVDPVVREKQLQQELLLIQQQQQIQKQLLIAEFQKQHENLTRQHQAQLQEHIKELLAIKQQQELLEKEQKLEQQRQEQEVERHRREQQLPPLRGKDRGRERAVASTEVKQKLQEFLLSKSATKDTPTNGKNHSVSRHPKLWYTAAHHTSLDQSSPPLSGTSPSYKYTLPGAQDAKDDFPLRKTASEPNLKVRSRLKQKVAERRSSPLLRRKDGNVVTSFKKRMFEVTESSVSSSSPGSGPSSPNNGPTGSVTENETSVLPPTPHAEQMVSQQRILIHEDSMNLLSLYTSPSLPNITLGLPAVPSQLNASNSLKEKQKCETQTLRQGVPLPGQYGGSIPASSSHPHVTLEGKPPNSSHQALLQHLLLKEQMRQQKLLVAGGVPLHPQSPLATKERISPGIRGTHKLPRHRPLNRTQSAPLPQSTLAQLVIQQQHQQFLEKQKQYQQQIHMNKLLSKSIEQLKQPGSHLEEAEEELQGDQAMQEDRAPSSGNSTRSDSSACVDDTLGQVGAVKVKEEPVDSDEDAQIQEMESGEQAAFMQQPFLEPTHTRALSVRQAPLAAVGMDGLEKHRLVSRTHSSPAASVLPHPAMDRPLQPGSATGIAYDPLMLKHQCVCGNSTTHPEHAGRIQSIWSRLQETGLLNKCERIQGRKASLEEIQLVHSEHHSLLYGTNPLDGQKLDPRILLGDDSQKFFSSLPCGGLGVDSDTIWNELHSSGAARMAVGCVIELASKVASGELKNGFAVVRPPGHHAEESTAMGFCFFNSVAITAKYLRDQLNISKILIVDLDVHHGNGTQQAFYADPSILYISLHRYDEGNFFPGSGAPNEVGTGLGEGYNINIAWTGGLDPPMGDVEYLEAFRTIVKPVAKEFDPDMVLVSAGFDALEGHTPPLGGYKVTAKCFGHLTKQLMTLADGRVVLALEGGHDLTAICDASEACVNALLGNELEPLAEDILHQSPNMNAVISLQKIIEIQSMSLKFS
Chain of Acetylcholinesterase (P22303 whole entry): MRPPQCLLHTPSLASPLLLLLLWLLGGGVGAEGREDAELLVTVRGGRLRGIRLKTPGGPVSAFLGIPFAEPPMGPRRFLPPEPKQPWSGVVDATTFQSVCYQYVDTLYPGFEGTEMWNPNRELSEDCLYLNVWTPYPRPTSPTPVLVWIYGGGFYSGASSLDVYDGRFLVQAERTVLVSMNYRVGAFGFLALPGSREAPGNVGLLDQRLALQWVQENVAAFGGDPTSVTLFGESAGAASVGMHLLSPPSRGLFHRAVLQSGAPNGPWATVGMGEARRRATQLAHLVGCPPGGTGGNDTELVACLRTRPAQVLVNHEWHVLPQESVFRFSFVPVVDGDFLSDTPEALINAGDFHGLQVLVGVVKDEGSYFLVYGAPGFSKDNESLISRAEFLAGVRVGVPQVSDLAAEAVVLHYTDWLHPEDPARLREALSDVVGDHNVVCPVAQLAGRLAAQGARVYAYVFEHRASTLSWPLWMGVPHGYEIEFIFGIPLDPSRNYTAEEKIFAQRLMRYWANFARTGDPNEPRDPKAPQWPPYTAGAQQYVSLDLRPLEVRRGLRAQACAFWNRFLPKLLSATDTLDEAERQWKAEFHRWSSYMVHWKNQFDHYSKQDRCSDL
Chain of Histone deacetylase 4 (P56524 whole entry, the tested form may be a part): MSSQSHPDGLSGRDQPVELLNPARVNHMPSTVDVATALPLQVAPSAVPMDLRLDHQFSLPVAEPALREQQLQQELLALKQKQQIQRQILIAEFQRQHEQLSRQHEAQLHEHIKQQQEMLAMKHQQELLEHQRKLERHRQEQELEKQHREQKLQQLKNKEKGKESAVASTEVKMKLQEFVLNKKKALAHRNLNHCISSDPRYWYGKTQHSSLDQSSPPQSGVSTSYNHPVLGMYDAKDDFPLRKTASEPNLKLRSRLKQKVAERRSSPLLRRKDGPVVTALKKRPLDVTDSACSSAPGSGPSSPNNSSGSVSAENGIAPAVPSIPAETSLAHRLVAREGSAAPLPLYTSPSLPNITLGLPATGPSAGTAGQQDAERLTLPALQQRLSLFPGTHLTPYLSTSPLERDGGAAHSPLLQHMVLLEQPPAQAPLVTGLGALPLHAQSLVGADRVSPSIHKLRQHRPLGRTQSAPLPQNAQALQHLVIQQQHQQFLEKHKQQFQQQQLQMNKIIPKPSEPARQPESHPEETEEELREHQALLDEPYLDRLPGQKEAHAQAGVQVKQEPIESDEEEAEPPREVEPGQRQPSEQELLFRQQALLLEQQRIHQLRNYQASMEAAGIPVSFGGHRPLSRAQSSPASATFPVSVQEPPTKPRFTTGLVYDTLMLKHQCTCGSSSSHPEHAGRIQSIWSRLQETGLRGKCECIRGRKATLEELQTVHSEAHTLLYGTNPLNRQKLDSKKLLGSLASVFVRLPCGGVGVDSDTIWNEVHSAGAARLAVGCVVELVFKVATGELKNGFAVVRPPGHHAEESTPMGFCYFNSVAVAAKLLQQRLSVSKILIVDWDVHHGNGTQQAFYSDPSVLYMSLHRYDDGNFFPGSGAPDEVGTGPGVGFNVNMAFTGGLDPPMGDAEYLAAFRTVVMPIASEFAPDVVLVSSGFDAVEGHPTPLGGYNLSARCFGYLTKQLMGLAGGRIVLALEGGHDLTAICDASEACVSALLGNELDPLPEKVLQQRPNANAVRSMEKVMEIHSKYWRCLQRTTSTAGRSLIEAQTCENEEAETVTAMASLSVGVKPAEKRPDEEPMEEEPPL
Chain of Histone deacetylase 5 (Q9UQL6 whole entry, the tested form may be a part): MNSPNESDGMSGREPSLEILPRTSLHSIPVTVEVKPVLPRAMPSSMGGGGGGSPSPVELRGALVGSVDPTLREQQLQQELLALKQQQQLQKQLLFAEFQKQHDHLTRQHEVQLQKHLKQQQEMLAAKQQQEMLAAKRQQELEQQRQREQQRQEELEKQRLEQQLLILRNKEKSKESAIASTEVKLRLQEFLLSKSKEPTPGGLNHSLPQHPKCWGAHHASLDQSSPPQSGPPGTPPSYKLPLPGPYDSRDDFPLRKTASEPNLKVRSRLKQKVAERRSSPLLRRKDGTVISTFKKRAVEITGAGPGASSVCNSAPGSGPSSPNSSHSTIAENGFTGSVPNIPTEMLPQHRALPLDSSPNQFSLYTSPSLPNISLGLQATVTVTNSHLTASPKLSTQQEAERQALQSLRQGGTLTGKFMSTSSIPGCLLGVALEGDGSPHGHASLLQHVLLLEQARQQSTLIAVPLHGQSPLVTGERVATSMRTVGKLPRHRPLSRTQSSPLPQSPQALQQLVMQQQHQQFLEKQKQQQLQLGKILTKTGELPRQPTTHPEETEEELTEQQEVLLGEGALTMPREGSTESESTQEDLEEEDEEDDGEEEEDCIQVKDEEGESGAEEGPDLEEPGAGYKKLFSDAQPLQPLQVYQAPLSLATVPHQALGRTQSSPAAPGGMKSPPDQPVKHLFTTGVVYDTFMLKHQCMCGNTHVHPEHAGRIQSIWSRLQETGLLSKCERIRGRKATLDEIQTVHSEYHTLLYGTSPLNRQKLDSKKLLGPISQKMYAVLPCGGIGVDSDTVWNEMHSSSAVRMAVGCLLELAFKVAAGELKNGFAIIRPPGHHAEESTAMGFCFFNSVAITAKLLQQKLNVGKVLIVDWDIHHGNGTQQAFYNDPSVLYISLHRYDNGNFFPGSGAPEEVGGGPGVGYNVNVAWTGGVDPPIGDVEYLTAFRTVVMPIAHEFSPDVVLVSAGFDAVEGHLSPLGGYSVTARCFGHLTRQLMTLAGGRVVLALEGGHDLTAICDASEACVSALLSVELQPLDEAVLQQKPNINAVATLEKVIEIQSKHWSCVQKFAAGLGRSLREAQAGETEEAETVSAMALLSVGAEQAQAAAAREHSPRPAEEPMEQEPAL
T1 sequence (P05067 whole entry): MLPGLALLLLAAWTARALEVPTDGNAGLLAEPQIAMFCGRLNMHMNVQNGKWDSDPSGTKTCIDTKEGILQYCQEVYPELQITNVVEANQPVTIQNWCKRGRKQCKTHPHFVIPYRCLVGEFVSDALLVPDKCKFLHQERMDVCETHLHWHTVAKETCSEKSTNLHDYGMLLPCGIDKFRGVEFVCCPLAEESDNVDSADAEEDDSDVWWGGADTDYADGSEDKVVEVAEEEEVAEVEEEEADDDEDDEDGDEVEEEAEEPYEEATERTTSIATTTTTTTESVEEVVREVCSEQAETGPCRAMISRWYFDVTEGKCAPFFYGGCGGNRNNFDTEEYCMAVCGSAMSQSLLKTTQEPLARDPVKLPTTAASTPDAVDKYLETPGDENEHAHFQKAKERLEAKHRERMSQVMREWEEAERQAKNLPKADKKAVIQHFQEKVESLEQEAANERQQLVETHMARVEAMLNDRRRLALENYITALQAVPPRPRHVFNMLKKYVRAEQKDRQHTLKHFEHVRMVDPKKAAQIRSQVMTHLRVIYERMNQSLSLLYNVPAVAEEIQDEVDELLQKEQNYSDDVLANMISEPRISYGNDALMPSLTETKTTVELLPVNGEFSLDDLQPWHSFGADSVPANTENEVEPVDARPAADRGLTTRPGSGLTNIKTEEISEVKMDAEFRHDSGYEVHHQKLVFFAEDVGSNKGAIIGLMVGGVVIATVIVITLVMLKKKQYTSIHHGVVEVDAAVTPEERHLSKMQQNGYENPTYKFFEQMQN

| Structure (SMILES) | inhibition [1] [%] | IC50 [2] [µM] | IC50 (Histone deacetylase 5) [µM] | IC50 [3] [µM] | IC50 (Acetylcholinesterase) [µM] | IC50 [4] [µM] | IC50 (Histone deacetylase 4) [µM] | IC50 (Histone deacetylase 9) [µM] | IC50 (Histone deacetylase 7) [µM] | CLint [5] [µL/min/mg] | k el at 1 h, 1 µM [6] [s⁻¹] | half-life at 1 µM [7] [min] |
| --- | --- | --- | --- | --- | --- | --- | --- | --- | --- | --- | --- | --- |
| O=C(NO)c1ccc(Nc2ccnc3ccccc23)cc1 | 0 | 0.039 | 3.37 | 0.6 | 0.83 | > 20 | > 40 | 13.2 |  |  |  |  |
| O=C(NO)c1ccc(Nc2c3c(nc4ccccc24)CCCC3)cc1 | 0 | 3.55 | 17.5 | > 40 | 1.97 | > 20 | > 40 | > 40 | > 40 |  |  |  |
| O=c1c(O)c(-c2ccc(O)cc2O)oc2cc(O)cc(O)c12 [MORIN] |  |  |  |  |  | 8.5 |  |  |  |  |  |  |
| O=C(NO)c1ccc(Nc2c3ccccc3nc3ccc(OC(F)(F)F)cc23)cc1 | 53 | 0.029 | 15.8 | 0.67 | 3.65 | 3.5 | 14.7 | 31.1 |  |  |  |  |
| O=C(NO)c1ccc(Nc2c3ccccc3nc3ccc(OCc4ccccc4)cc23)cc1 | 57 | 0.22 | 0.43 | 3.5 | 2.64 | 3 | 1.21 | 1.25 | 3.1 |  |  |  |
| O=C(NO)c1ccc(Nc2c3ccccc3nc3ccc(F)cc23)cc1 | 38 | 0.029 | 0.69 | 0.25 | 0.6 | > 20 | 3.04 | 0.52 |  |  |  |  |
| O=C(Cc1ccc(Nc2c3ccccc3nc3ccccc23)cc1)NO |  | 0.074 | 1.66 | 2.07 |  |  | 26.6 | 6.42 | 1.94 |  |  |  |
| C[C@]12CC[C@H]3[C@@H](CCC4=CC(=O)CC[C@@]43C)[C@@H]1CC[C@@H]2O [TESTOSTERONE] |  |  |  |  |  |  |  |  |  | 54 | 0.00045 | 25.7 |
| c1ccc2nc3ccccc3cc2c1 [ACRIDINE] |  |  |  |  | 6.84 |  |  |  |  |  |  |  |
| O=C(CCCCCCC(=O)Nc1ccccc1)NO [VORINOSTAT] | 0 |  |  |  |  | > 20 |  |  |  |  |  |  |
| COc1cc2nc3ccccc3c(Nc3ccc(C(=O)NO)cc3)c2c(OC)c1OC | 42 | 0.16 | 4.23 | 0.81 | 0.64 | 13 | 15.7 | 4.95 | 4.57 |  |  |  |
| COc1ccc2nc3cc(Cl)ccc3c(Nc3ccc(C(=O)NO)cc3)c2n1 | 53 | 0.34 | 15.2 | 0.8 | 9.25 | 34.9 | > 40 | > 40 |  |  |  |  |
| O=C(CCc1ccc(Nc2c3ccccc3nc3ccccc23)cc1)NO |  | 0.14 | 2.58 | 0.1 |  |  | 7.06 | 29 |  |  |  |  |
| O=C(NO)c1cccc(Nc2c3ccccc3nc3ccccc23)c1 |  | 4.69 | 20.8 | > 40 |  |  | 29.4 | 12.2 |  |  |  |  |
